The values below come from ChEMBL document CHEMBL4043295, “Marbostat-100 Defines a New Class of Potent and Selective Antiinflammatory and Antirheumatic Histone Deacetylase 6 Inhibitors” (J Med Chem, 2018).

The target of data set [1] is T1, Protein deacetylase HDAC6 (Homo sapiens) (UniProt Q9UBN7).
T1 sequence (whole entry): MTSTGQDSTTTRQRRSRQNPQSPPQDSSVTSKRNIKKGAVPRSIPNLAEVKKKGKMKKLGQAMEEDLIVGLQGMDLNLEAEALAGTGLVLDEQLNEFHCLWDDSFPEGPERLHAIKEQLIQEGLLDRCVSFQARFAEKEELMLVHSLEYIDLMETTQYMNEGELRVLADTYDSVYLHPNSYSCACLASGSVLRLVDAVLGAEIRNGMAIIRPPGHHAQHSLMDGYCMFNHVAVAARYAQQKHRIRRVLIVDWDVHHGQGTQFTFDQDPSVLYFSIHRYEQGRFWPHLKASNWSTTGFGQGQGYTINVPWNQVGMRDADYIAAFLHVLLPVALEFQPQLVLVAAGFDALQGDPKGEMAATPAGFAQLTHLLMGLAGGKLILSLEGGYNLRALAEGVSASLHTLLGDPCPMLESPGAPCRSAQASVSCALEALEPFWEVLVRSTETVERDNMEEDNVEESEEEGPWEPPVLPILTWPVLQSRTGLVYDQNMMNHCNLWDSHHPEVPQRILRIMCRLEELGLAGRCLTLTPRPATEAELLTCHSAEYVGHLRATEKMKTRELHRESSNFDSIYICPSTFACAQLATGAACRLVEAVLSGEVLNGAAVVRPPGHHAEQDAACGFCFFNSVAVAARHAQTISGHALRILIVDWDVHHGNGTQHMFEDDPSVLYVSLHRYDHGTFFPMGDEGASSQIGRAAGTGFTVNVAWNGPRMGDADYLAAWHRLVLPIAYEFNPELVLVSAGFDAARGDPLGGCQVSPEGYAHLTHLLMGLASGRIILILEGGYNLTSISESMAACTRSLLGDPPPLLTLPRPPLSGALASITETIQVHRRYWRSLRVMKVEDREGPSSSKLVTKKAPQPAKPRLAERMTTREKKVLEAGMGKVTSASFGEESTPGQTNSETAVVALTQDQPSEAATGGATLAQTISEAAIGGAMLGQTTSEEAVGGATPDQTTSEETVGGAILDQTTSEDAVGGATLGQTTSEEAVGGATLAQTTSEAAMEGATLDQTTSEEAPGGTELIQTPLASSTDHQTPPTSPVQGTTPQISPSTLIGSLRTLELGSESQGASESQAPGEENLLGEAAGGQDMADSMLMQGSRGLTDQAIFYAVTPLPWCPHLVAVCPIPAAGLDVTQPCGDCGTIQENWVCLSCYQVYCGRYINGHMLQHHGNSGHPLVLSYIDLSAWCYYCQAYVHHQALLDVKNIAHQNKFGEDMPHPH
Conditions: 50 nM.

In a further data set the test system is Jurkat. Description: Cell cycle arrest in human Jurkat cells at 5 to 1000 nM after 24 hrs by propidium iodide staining-based flow cytometric method. It is filed as functional.
The test system of another data set is HEL. As to the kind of experiment: Cell cycle arrest in human HEL cells at 5 to 1000 nM after 24 hrs by propidium iodide staining-based flow cytometric method. The data set is classed as functional.
Data set [2] has as its system Mus musculus. As to the kind of experiment: In vivo inhibition of HDAC6 in DBA/1J mouse assessed as induction of tubulin acetylation in liver at 0.6 mg […] by Western blot method. The data set is classed as functional, organism-based.
Data set [3] concerns Mus musculus. As to the kind of experiment: Toxicity in DBA/1J mouse collagen-induced arthritis model assessed as effect on white blood cell count at 30 mg/kg, ip administered every morning for 12 to 14 days measured post last dose relative to vehicle-treated control. The settings on record: in vivo. It is filed as organism-based.
For the next data set, the target named is Histone deacetylase 1 (Homo sapiens, UniProt Q13547). Description: Inhibition of recombinant human C-terminal FLAG/His-tagged HDAC1 expressed in baculovirus-infected Sf21 insect cells using RHKK(Ac)AMC as substrate after 60 mins by fluorimeter.
Histone deacetylase 1, sequence (Q13547 whole entry): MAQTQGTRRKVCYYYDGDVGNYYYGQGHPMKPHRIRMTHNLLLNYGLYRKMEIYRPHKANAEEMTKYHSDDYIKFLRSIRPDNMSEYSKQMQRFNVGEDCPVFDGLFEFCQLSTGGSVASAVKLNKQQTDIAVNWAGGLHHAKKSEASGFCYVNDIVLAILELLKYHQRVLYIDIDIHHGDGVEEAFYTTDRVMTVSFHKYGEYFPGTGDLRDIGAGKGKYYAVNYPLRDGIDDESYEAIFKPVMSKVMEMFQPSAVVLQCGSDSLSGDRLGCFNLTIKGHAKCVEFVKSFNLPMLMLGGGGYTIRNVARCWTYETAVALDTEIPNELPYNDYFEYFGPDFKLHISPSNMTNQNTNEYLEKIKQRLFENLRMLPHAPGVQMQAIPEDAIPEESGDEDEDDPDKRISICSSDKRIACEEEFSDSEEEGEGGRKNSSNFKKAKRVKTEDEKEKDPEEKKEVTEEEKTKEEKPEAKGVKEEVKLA
The test system of data set [4] is Mus musculus. Description: Antiarthritic activity in DBA/1J mouse collagen-induced arthritis model assessed as reduction of articular bone erosion in arthritic hind paw at 30 mg/kg, ip administered every morning for 12 to 14 days measured post last dose by microCT method relative to vehicle-treated control. The data set is classed as functional, organism-based.

Data set [5] deals with T1, Protein deacetylase HDAC6 (Homo sapiens). The settings on record: 50 nM. The source holds these as a separate data set.
Data set [6] has as its system Mus musculus. Description: Toxicity in DBA/1J mouse collagen-induced arthritis model assessed as effect on red blood cell count at 30 mg/kg, ip administered every morning for 12 to 14 days measured post last dose relative to vehicle-treated control. It is filed as organism-based. The settings on record: in vivo.
In data set [7] the test system is Mus musculus. As to the kind of experiment: Antiarthritic activity in DBA/1J mouse collagen-induced arthritis model assessed as decrease in cellular invasion at 30 mg/kg, ip administered every morning for 12 to 14 days. The data set is classed as functional, organism-based. In a few lines:
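Collagen type II-induced arthritis in mice, treated at 30 mg/kg versus vehicle. Arthritic paws were assessed histologically for synovial inflammation, cellular invasion, cartilage degradation and bone erosion.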

Data set [8] deals with T1, Protein deacetylase HDAC6 (Homo sapiens). The settings on record: 50 nM. This is another data set of the same source.
In another data set the target is T2, Histone deacetylase 11 (Homo sapiens, UniProt Q96DB2).
T2 sequence (Q96DB2 whole entry): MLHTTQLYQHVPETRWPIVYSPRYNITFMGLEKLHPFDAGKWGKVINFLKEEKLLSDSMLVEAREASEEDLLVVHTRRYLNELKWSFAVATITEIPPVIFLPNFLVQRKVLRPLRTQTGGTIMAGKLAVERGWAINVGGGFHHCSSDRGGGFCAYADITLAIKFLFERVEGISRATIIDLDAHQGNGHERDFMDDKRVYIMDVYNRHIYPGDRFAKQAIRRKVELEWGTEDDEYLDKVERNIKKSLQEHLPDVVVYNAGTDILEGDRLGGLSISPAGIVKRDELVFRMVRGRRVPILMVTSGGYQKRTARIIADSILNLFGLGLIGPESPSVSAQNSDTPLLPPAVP
As to the kind of experiment: Inhibition of recombinant human N-terminal His-tagged HDAC11 (1 to 347 residues) expressed in baculovirus-infected insect cells using RHKK(Ac)AMC as substrate by fluorimeter.

Each structure is given as a SMILES string. pKi: −log10 of the molar value. The source made the active and inactive calls. The calls are words filed in the database; no cut-off is given here.

Consider `CN1C(=O)C2CN(Cc3c2c2ccccc2n3Cc2ccc(C(=O)NO)cc2)C1=O` (configuration not stated), for which the inhibition result (in data set [1]; in the data set on Mus musculus [2]; in data set [5]; in data set [8]) was “Active” each time. In addition, the outcome in the data set with Jurkat and in the data set with HEL was inactive. The Activity result with Mus musculus [3] and in the data set on Mus musculus [6] was “Non-Toxic” throughout. Moreover, the results for the pKi on Histone deacetylase 1 and on Histone deacetylase 11 were 6.45 and 6.31, respectively. The outcome in the data set with Mus musculus [4] and with Mus musculus [7] was Active.
